Calls of active or inactive are those of the source. No cut-off for these calls is given here.

The values that follow come from ChEMBL document CHEMBL5338787, “Discovery of Novel Bruton's Tyrosine Kinase PROTACs with Enhanced Selectivity and Cellular Efficacy” (J Med Chem, 2023).

Assay [1] deals with T1, Protein cereblon/Tyrosine-protein kinase BTK (Homo sapiens, UniProt Q06187+Q96SW2). Put plainly: PROTAC activity at BTK/CRBN protein protein interaction in human JeKo-1 cell assessed as degradation of BTK incubated for 17 hrs measured by Western blot analysis relative to control. The format is cell-based. A digest of the protocol: (§1)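 Ramos or JeKo-1 cells (2 × 10^6 per well) were exposed for 17 h to 3000–0.15 nM PROTAC in 3-fold steps. Cells were lysed and analysed by western blot, with BTK normalised to β-actin. DC50 and Dmax come from the dose-response; DC50 is the mean ± SD of two independent experiments.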
T1 sequence (Q06187 2-659 limits assumed): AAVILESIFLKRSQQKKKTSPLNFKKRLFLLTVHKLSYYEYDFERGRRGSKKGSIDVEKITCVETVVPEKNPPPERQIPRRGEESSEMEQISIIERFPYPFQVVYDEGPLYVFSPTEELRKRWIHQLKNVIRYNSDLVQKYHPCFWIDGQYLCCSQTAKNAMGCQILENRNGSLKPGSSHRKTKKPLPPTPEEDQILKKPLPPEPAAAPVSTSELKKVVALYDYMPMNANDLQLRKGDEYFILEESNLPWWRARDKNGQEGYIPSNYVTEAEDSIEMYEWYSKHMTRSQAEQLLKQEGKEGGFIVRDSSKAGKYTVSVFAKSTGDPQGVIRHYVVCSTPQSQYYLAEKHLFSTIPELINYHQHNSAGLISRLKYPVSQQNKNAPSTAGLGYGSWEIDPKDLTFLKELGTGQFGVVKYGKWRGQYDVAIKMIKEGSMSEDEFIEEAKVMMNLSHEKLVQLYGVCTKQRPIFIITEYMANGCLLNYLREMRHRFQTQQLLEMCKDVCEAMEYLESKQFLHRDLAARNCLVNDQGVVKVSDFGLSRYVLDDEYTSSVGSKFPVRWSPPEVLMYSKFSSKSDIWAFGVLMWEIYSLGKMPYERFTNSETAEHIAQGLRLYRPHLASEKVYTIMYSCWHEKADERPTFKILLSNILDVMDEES
T1 sequence (Q96SW2 whole entry partner): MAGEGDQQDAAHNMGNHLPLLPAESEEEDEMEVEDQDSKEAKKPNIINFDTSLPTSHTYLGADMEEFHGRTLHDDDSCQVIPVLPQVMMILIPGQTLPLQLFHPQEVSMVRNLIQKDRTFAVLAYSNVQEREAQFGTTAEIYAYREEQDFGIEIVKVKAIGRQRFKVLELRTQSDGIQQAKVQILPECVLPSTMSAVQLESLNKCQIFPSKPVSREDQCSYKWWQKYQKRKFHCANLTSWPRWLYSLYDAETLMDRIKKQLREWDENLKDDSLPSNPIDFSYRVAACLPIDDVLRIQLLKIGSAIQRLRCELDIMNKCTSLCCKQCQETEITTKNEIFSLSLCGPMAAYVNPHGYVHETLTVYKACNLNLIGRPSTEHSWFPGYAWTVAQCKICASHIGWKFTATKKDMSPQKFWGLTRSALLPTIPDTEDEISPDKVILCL
In general terms: In western blotting, separated proteins are transferred to a membrane and probed.

Assay [2] has as its target T2, Zinc finger protein 280D (Homo sapiens) (UniProt Q6N043).
T2 sequence (whole entry): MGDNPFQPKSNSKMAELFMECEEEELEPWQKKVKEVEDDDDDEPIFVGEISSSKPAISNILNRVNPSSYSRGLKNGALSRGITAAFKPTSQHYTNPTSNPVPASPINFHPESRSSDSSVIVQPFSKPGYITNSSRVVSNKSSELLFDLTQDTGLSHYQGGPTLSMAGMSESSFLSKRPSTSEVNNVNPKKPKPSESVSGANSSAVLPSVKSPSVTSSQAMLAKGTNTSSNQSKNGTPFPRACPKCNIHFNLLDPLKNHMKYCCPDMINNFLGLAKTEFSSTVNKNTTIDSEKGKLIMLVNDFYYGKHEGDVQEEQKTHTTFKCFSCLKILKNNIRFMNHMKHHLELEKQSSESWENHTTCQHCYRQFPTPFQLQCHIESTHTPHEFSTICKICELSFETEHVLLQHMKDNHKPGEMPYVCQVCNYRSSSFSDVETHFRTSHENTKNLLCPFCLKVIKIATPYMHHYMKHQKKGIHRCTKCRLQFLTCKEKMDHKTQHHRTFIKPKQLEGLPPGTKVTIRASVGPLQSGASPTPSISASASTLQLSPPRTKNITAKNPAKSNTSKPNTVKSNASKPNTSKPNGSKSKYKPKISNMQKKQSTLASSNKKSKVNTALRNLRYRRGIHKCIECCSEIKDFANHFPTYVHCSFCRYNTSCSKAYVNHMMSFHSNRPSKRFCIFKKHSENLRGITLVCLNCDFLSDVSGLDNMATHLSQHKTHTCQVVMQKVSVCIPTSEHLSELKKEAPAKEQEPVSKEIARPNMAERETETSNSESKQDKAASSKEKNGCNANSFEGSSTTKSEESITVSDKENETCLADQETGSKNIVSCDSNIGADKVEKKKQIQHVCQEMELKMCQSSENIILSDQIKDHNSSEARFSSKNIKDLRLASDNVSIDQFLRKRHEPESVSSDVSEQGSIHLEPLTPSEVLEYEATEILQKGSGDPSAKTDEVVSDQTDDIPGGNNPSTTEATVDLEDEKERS
Briefly: Degradation of […] in human TMD8 cells by measuring protein level at 111 nM for 6 hrs using label free proteomic analysis. It is filed as cell-based. A digest of the protocol: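 TMD8 cells (2 × 10^6) given 111 nM or DMSO for 6 h in duplicate. Lysed in 5% SDS/50 mM TEAB pH 8.5. 200 μg protein reduced (10 mM DTT, 55 °C, 30 min), alkylated (50 mM iodoacetamide), S-Trap processed, then LC-MS/MS. Label-free matched-peptide quantitation against DMSO, human UniProt; Benjamini–Hochberg-corrected p-values.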

For assay [3], the system named is TMD8. Put plainly: Induction of apoptosis in human TMD8 cells measured after 48 hrs by Annexin-V/propidium iodide staining based flow cytometric analysis. The format is functional, cell-based. To be noted: dose 0.15-3000 nM. A digest of the protocol:
(§2)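 Cells plated at 2 × 10^6 per well and treated 48 h at 3,000–0.15 nM (3-fold dilutions) or 1% DMSO. Harvested, washed in cold PBS, stained with Annexin V Alexa Fluor 488/propidium iodide, analysed by flow cytometry for % live, apoptotic and necrotic cells. Mean of two independent experiments.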

Assay [4] deals with T1, Protein cereblon/Tyrosine-protein kinase BTK. Put plainly: PROTAC activity at BTK/CRBN protein protein interaction in human JeKo-1 cell assessed as Hook effect incubated at >333 nM for 17 hrs measured by Western blot analysis. The format is cell-based. A digest of the protocol: as §1
Assay [5] shares this target. Briefly: PROTAC activity at BTK/CRBN protein protein interaction in human Ramos cell assessed as Hook effect incubated at >333 nM for 17 hrs measured by Western blot analysis. The format is cell-based. A digest of the protocol: as §1
The target is the same in assay [6]. Briefly: PROTAC activity at BTK/CRBN protein protein interaction in human Ramos cell assessed as degradation of BTK preincubated with neddylation inhibitor MLN-4924 for 2 hrs followed by compound addition at 111 nM for 4 hrs measured by Western blot analysis. The format is cell-based. A digest of the protocol:
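Ramos cells were pre-treated for 2 h with bortezomib (proteasome inhibitor) or MLN-4924 (NEDD8-activating enzyme inhibitor), then given 111 nM degrader for 4 h. BTK level was assessed by western blot.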

The target of assay [7] is Tyrosine-protein kinase BTK (Homo sapiens, UniProt Q06187). Briefly: Inhibition of BTK in HEK293 cells using NanoGlo substrate incubated for 2 hrs by NanoBRET assay. It is filed as cell-based. (In general: BRET reads energy transfer from a luciferase to a nearby fluorophore.)
Chain of Tyrosine-protein kinase BTK (Q06187 whole entry): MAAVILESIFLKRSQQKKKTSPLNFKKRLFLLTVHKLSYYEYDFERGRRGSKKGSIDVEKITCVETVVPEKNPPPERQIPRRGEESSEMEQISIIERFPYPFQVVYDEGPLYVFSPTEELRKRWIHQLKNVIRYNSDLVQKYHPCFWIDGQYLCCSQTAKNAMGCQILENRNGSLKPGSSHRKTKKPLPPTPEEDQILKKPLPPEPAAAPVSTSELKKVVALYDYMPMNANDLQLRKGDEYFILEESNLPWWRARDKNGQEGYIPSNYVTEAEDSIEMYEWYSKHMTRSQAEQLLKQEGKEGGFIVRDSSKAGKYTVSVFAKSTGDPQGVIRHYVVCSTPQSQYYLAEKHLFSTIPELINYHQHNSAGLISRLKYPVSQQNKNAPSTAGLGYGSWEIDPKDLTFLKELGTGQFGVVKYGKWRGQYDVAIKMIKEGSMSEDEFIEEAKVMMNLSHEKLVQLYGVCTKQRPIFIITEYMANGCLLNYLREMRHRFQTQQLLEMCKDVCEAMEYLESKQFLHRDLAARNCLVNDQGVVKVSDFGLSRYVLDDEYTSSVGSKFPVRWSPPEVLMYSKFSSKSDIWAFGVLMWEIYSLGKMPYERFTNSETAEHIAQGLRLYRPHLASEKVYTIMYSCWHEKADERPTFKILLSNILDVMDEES
The target in a further assay is Protein cereblon (Homo sapiens, UniProt Q96SW2). Briefly: Inhibition of CRBN in HEK293 cells using NanoGlo substrate incubated for 2 hrs by NanoBRET assay. It is filed as cell-based.
Chain of Protein cereblon (Q96SW2 whole entry): as the sequence (Q96SW2 whole entry partner) above
A short description of assay [8]: Cytotoxicity against human MINO cells incubated for 48 hrs by celltitre glo 2.0 assay. The format is functional, cell-based.
The subject of assay [9] is TMD8. Put plainly: Induction of apoptosis in human TMD8 cells at 333 nM for 48 hrs by Annexin-V/propidium iodide staining based flow cytometric analysis. It is filed as functional, cell-based. A digest of the protocol: as §2
(In flow cytometry, cells or beads pass a laser one at a time.)

For assay [10], the system named is MINO. Put plainly: Induction of apoptosis in human MINO cells measured after 48 hrs by Annexin-V/propidium iodide staining based flow cytometric analysis. It is filed as functional, cell-based. Conditions: dose 0.15-3000 nM. A digest of the protocol: as §2
Assay [11] deals with TMD8. Put plainly: Induction of apoptosis in human TMD8 cells assessed as decrease in PARP level measured after 48 hrs by Western blot analysis. Conditions: dose 0.15-3000 nM. It is filed as functional, cell-based. A digest of the protocol:
(§3)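 TMD8 or Mino cells (2 × 10^6 per well) exposed 48 h to 3000–0.15 nM (3-fold dilution) or 1% DMSO. Lysates BCA-normalised, 8–30 μg per lane on 4–20% Tris-glycine gels, transferred to nitrocellulose, probed with antibodies, HRP chemiluminescence detection and densitometry. Representative of two independent experiments.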

Assay [12] relates to TMD8. Put plainly: Induction of apoptosis in human TMD8 cells assessed as increase in cleaved caspase 3 level measured after 48 hrs by Western blot analysis. It is filed as functional, cell-based. To be noted: dose 0.15-3000 nM. A digest of the protocol: as §3
Assay [13] has as its system TMD8. Put plainly: Induction of apoptosis in human TMD8 cells assessed as downregulation in Mcl-1 level measured at 0.15 to 3000 nM after 48 hrs by Western blot analysis. The format is functional, cell-based. To be noted: dose 0.15-3000 nM. A digest of the protocol:
as §3

In assay [14] the test system is MINO. Put plainly: Induction of apoptosis in human MINO cells assessed as decrease in caspase 3 level measured after 48 hrs by Western blot analysis. The format is functional, cell-based. To be noted: dose 0.15-3000 nM. A digest of the protocol: as §3
In assay [15] the test system is MINO. Put plainly: Induction of apoptosis in human MINO cells assessed as downregulation in Bcl-2 level measured at 0.15 to 3000 nM after 48 hrs by Western blot analysis. It is filed as functional, cell-based. To be noted: dose 0.15-3000 nM. A digest of the protocol: as §3
Assay [16] has as its system MINO. Put plainly: Induction of apoptosis in human MINO cells assessed as downregulation in Mcl-1 level measured at 0.15 to 3000 nM after 48 hrs by Western blot analysis. The format is functional, cell-based. Conditions: dose 0.15-3000 nM. A digest of the protocol: as §3
Assay [17] concerns the target T1, Protein cereblon/Tyrosine-protein kinase BTK. Briefly: PROTAC activity at BTK/CRBN protein protein interaction in human Ramos cell assessed as degradation of BTK incubated at 111 nM for 17 hrs in presence of -iberdomide at 20 uM measured by Western blot analysis.

What is called Emax is the greatest response seen or fitted, relative to the assay's reference. Regarding `C[C@H]1CN(C(=O)COc2cccc3c2C(=O)N(C2CCC(=O)NC2=O)C3=O)CCN1c1ccc(Nc2cc(-c3ccnc(N4CCn5c(cc6c5CC(C)(C)C6)C4=O)c3CO)cn(C)c2=O)nc1` (stereo not given in full), the Emax in assay [1] turned out to be 97%. In assay [2], the outcome was Active.

In general, IC50 refers to the concentration that gives 50% inhibition. Low readings indicate higher potency, high ones lower potency. For `C[C@H]1CN(C(=O)CNc2cccc3c2C(=O)N(C2CCC(=O)NC2=O)C3=O)CCN1c1ccc(Nc2cc(-c3ccnc(N4CCn5c(cc6c5CC(C)(C)C6)C4=O)c3CO)cn(C)c2=O)nc1` (stereo not given in full), the Activity entry in the assay on TMD8 [3] and in the assay with MINO [10] was “Dose-Dependent Effect” each time. The outcome (in assay [4]; in assay [5]; in assay [2]; in the assay on TMD8 [9]; with TMD8 [11]; in the assay on TMD8 [12]) was Active. Also, the result with TMD8 [13], in the assay on MINO [14], in the assay on MINO [15] and in the assay on MINO [16] was Active. Moreover, in [1], the Emax was found to be 95.7%. Also, the outcome in [6] and in [17] was inactive. Further, the figures for the IC50 (in [7]; at Protein cereblon; in assay [8]) were 97 nM, 107 nM and 2.2 nM, respectively.
